Where a SMILES comes first, the peptide text is derived from it. [ ]: non-standard residue; d: D form. Hica(2S) = CC(C)C[C@H](O)C(=O)O

Consider 2 compounds from publication PMC3819105 (Biomaterials science, 2013).

Series [1] deals with C3H10T½ cells. In words: 3D microgel cell culture. The series is classed as cell-based, mouse. Particulars: C3H10T½ cells in hydrogel. The essentials: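 Cells kept in Eagle's Basal Medium with 10% FBS, L-glutamine, 1 mM sodium pyruvate and non-essential amino acids. They were trypsinized, resuspended at 6,000 cells/µL in 10% sucrose with antibiotics, and mixed 1:2 with 22.5 mM aqueous peptide. The mixture (2,000 cells/µL) was pipetted into culture medium in 4–5 µL droplets to gel. Phase contrast imaging at day 3. MTS at 4 h, 3 and 5 days; mean ± SD of 3 wells.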

Series [2] is described as follows: Oscillating rheometry of hydrogels. The series is classed as physicochemical. The essentials:
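Peptide held overnight in water at 30 or 15 mM, cast on a glass slide inside an 8-mm filter-paper ring, and gelled under a PBS overlay for 2 h. PBS removed, parallel-plate frequency sweep 0.1–3.162 Hz at 0.1% strain, harmonic distortion under 10%. For ageing, gels held submerged in PBS at 37°C for 1 or 3 days. Mean ± SD of 3–5 separate gels; G'/G'' at 1 Hz compared by ANOVA-Tukey or t-test, p<0.05.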

The nature of series [3]: Solubility limit in water. The series is classed as physicochemical.
Series [4] is described as follows: TEM of nanofiber formation and degradation. The series is classed as physicochemical. As to conditions: 2 mM in PBS, 37°C, 7 days.
A short description of series [5]: Macroscopic hydrogel degradation visualised with Congo red. In kind it is physicochemical. Summed up: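 50 µM Congo red added to the aqueous peptide solution (sonicated, held overnight at room temperature) while making 15 mM gels. Gels pipetted into multi-well dishes, immersed in PBS at 37°C and photographed over 28 days.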
For series [6], the system named is trypsin. Particulars: cited from earlier work.
The test system of series [7] is α-chymotrypsin. Particulars: cited from earlier work.
In series [8] the test system is papain. Particulars: cited from earlier work.

Regarding `CC(=O)N[C@@H](CCC(N)=O)C(=O)N[C@@H](CCC(N)=O)C(=O)N[C@@H](CCCCN)C(=O)N[C@@H](Cc1ccccc1)C(=O)N[C@@H](CCC(N)=O)C(=O)O[C@@H](CC(C)C)C(=O)N[C@@H](CCC(N)=O)C(=O)N[C@@H](Cc1ccccc1)C(=O)N[C@@H](CCC(=O)O)C(=O)N[C@@H](CCC(N)=O)C(=O)N[C@@H](CCC(N)=O)C(N)=O` [Depsi-L] (Ac-QQKFQ[Hica(2S)]QFEQQ-NH2; N-terminus assumed), the “Proliferation of encapsulated cells” value in series [1] (over 5 days, MTS assay, 3 wells) is “proliferated”. In addition, the “Morphology of encapsulated cells” value in series [1] (phase contrast) is reported as “more spread morphology”. For the same compound, the “Storage modulus of hydrogel” value in series [2] (30 mM hydrogel, PBS-gelled 2 hours, 0.1% strain, mean of 3 – 5 samples) is reported as over 100 kPa. In addition, the “Storage modulus (G') relative to Q11 hydrogel” value in series [2] (30 mM hydrogels, PBS-gelled 2 hours, 0.1% strain, calculated at 1 Hz) is recorded as “about 6 times”. The “Change of hydrogel moduli (G', G'') over time” value in series [2] (hydrogels submerged in PBS, 37°C, up to day 3) is “decreased significantly”. Moreover, the solubility (usually the dissolved amount per volume that the medium holds) in series [3] was at least 30 mM. The “Nanofiber state by TEM at day 7” value in series [4] was “shorter and thinner”. Besides, the “Time for which integrity of acellular hydrogel could be maintained” value in series [5] (15 mM acellular hydrogel, PBS, 37°C) is “about 14 days”. Also, in series [5] (15 mM hydrogel, immersed in PBS at 37°C, 28 days, representative of 3 gels), the “Gel appearance over 28 days (Congo red stained)” value was “faded and disappeared”.
(AEAEAKAK)2: the Resistance to proteolysis result in series [6], in series [7] and in series [8] was “highly resistant” throughout.
